pIC50: −log10 of the molar value. Calls of active or inactive are those of the source. No cut-off for these calls is given here.
What was measured:
[1] = system: PC-3; test: Antiproliferative activity against human PC3 cells after 24 hrs by MTT assay; assay type: functional, cell-based; details: PC-3, 24 h
Method in brief: (§1)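 1×10^4 cells/well seeded in DMEM with 10% FBS and antibiotic-antimycotic, grown 24 h at 37 °C under 5% CO2. Compounds diluted in phenol red-free DMEM with 2% FBS and given for 24 h, with vehicle control. MTT (5 mg/mL, 20 µL) added for 3 h. Formazan dissolved in DMSO, absorbance read at 570 nm. IC50 is the concentration giving 50% growth inhibition.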

[2] = system: MDA-MB-231; test: Induction of cell cycle arrest in human MDA-MB-231 cells assessed as accumulation at subG1 phase at IC50 concentration measured after 24 hrs by propidium iodide staining based flow cytometry; assay type: functional
Method in brief: (§2)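 1×10^6 cells seeded in six-well plates and treated 24 h. Floating and trypsinized adherent cells pooled and fixed in 70% ethanol. Cells washed in PBS, then stained 30 min at room temperature in the dark with 30 µg/mL propidium iodide in PBS containing RNase A. DNA content measured by flow cytometry.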

[3] = system: MDA-MB-231; test: Antiproliferative activity against human MDA-MB-231 cells after 24 hrs by MTT assay; assay type: functional, cell-based; details: MDA-MB-231, 24 h; method in brief: as §1
[4] = system: HEK293; test: Cytotoxicity against human HEK293 cells after 24 hrs by MTT assay; assay type: cell-based; details: HEK293, 24 h; method in brief: as §1
[5] = system: HCT-116; test: Antiproliferative activity against human HCT116 cells after 24 hrs by MTT assay; assay type: functional, cell-based; details: HCT-116, 24 h; method in brief: as §1
[6] = system: MCF7; test: Antiproliferative activity against human MCF7 cells after 24 hrs by MTT assay; assay type: functional, cell-based; details: MCF7, 24 h; method in brief: as §1
[7] = system: U-937; test: Induction of cell cycle arrest in human U937 cells assessed as accumulation at subG1 phase at IC50 concentration measured after 24 hrs by propidium iodide staining based flow cytometry; assay type: functional; method in brief: as §2
[8] = system: U-937; test: Antiproliferative activity against human U937 cells after 24 hrs by MTT assay; assay type: functional, cell-based; details: U-937, 24 h; method in brief: as §1
[9] = system: MDA-MB-231; test: Induction of reactive oxygen species production in human MDA-MB-231 cells after 24 hrs by DCFH-DA dye based flow cytometry; assay type: functional, cell-based
Method in brief: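 MDA-MB-231 cells (1×10^6) seeded 24 h in six-well plates, then treated 24 h. Cells harvested, washed in PBS and fixed in absolute methanol. Cells resuspended in PBS with 15 µg/mL DCFH-DA for 30 min in the dark, then pelleted, taken up in PBS, and fluorescence read by flow cytometry.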

[10] = system: HCT-116; test: Induction of cell cycle arrest in human HCT116 cells assessed as accumulation at subG1 phase at IC50 concentration measured after 24 hrs by propidium iodide staining based flow cytometry; assay type: functional; method in brief: as §2
[11] = system: MCF7; test: Induction of cell cycle arrest in human MCF7 cells assessed as accumulation at subG1 phase at IC50 concentration measured after 24 hrs by propidium iodide staining based flow cytometry; assay type: functional; method in brief: as §2
[12] = system: PC-3; test: Induction of cell cycle arrest in human PC3 cells assessed as accumulation at subG1 phase at IC50 concentration measured after 24 hrs by propidium iodide staining based flow cytometry; assay type: functional; method in brief: as §2

Row | pIC50 [1] | pIC50 [3] | pIC50 [5] | pIC50 [6] | pIC50 [8] | Compound | Activity [2] | pIC50 [4] | Activity [7] | Activity [9] | Activity [10] | Activity [11] | Activity [12]
1 | 4.45 | 4.74 | 4.33 | 4.65 | 4.69 | COC1=C(OC)C(O)(CCn2cc(-c3ccccc3)nn2)NC1=O (centres undefined) | Active | 4.21 | Active | Active | Active | Active | Active
2 | < 4.00 | 4.68 | 4.27 | 4.69 | 4.67 | O=C1NC(O)(CCn2cc(-c3ccccc3)nn2)C(OCc2ccccc2)=C1OCc1ccccc1 (centres undefined) | Active | < 4.00 | Active | Active | Active | Active | Active

— ChEMBL document CHEMBL3297682, “Synthesis and anticancer activity of γ-(triazolyl ethylidene)butenolides and polyfunctional pyrrolinones” (Eur J Med Chem, 2014)
